# In ChEMBL document CHEMBL4325893, “Synthesis and antibacterial profiles of targeted triclosan derivatives” (2019):
# Assays:
# Aeromonas hydrophila = assay: Antibacterial activity against Aeromonas hydrophila OCC 778 after 18 hrs; assay type: functional; conditions: OCC 778, 18 h
# In short: (§1)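 Broth microdilution in Nutrient Broth No. 2; stocks in ethanol diluted to 0.01–128 µg/ml (triclosan) or 0.25–256 µg/ml (glycosides). Overnight 37 °C NB2 cultures diluted 1 in 10^4 in saline and added to the dilutions. Incubation at 37 °C with agitation, OD read every 15 min; MIC is the lowest concentration preventing any OD rise after 18 h.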
# Citrobacter freundii [1] = assay: Antibacterial activity against Citrobacter freundii OCC 851 after 18 hrs; assay type: functional; conditions: OCC 851, 18 h; in short: as §1
# Cronobacter sakazakii = assay: Antibacterial activity against Cronobacter sakazakii 29544 after 18 hrs; assay type: functional; conditions: Cronobacter sakazakii, 29544, 18 h; in short: as §1
# Klebsiella aerogenes [2] = assay: Antibacterial activity against Enterobacter aerogenes ATCC 13048 after 18 hrs; assay type: functional; conditions: ATCC 13048, 18 h; in short: as §1
# [3] = Antibacterial activity against Enterobacter cloacae ATCC 13047 after 18 hrs; assay type: functional, Enterobacter cloacae subsp. cloacae; conditions: ATCC 13047, 18 h; in short: as §1
# Escherichia coli [4] = assay: Antibacterial activity against Escherichia coli ATCC 8739 after 18 hrs; assay type: functional; conditions: ATCC 8739, 18 h; in short: as §1
# Escherichia coli [5] = assay: Antibacterial activity against Escherichia coli ATCC 10536 after 18 hrs; assay type: functional; conditions: ATCC 10536, 18 h; in short: as §1
# Escherichia coli [6] = assay: Antibacterial activity against Escherichia coli ATCC 11775 after 18 hrs; assay type: functional; in short: as §1
# Escherichia coli [7] = assay: Antibacterial activity against Escherichia coli ATCC 25922 after 18 hrs; assay type: functional; conditions: ATCC 25922, 18 h; in short: as §1
# Escherichia coli [8] = assay: Antibacterial activity against Escherichia coli ATCC 35218 after 18 hrs; assay type: functional; conditions: ATCC 35218, 18 h; in short: as §1
# Escherichia coli [9] = assay: Antibacterial activity against Escherichia coli 700728 after 18 hrs; assay type: functional; conditions: Escherichia coli, 700728, 18 h; in short: as §1
# Escherichia coli [10] = assay: Antibacterial activity against Escherichia coli NCTC 13216 after 18 hrs; assay type: functional; conditions: NCTC 13216, 18 h; in short: as §1
# Escherichia coli [11] = assay: Antibacterial activity against Escherichia coli OCC 122 after 18 hrs; assay type: functional; conditions: OCC 122, 18 h; in short: as §1
# Escherichia hermannii = assay: Antibacterial activity against Escherichia hermannii 33650 after 18 hrs; assay type: functional; conditions: Atlantibacter hermannii, 33650, 18 h; in short: as §1
# Hafnia alvei = assay: Antibacterial activity against Hafnia alvei 13337 after 18 hrs; assay type: functional; conditions: Hafnia alvei, 13337, 18 h; in short: as §1
# Klebsiella aerogenes [12] = assay: Antibacterial activity against Klebsiella aerogenes NCTC 8167 after 18 hrs; assay type: functional; conditions: NCTC 8167, 18 h; in short: as §1
# Klebsiella pneumoniae [13] = assay: Antibacterial activity against Klebsiella pneumoniae ATCC 10031 after 18 hrs; assay type: functional; conditions: ATCC 10031, 18 h; in short: as §1
# Proteus mirabilis = assay: Antibacterial activity against Proteus mirabilis ATCC 12453 after 18 hrs; assay type: functional; conditions: ATCC 12453, 18 h; in short: as §1
# Proteus vulgaris = assay: Antibacterial activity against Proteus vulgaris OCC 195 after 18 hrs; assay type: functional; conditions: OCC 195, 18 h; in short: as §1
# Pseudomonas aeruginosa = assay: Antibacterial activity against Pseudomonas aeruginosa ATCC 27853 after 18 hrs; assay type: functional; conditions: ATCC 27853, 18 h; in short: as §1
# Klebsiella pneumoniae [14] = assay: Antibacterial activity against Klebsiella pneumoniae ATCC 13883 after 18 hrs; assay type: functional; conditions: ATCC 13883, 18 h; in short: as §1
# Citrobacter freundii [15] = assay: Antibacterial activity against Citrobacter freundii 8090 after 18 hrs; assay type: functional; conditions: Citrobacter freundii, 8090, 18 h; in short: as §1
# Serratia marcescens = assay: Antibacterial activity against Serratia marcescens OCC 217 after 18 hrs; assay type: functional; conditions: OCC 217, 18 h; in short: as §1
# Bacillus cereus = assay: Antibacterial activity against Bacillus cereus ATCC 14579 after 18 hrs; assay type: functional; conditions: ATCC 14579, 18 h; in short: as §1
# Bacillus subtilis = assay: Antibacterial activity against Bacillus subtilis NCTC 10073 after 18 hrs; assay type: functional; conditions: NCTC 10073, 18 h; in short: as §1
# Enterococcus faecalis [16] = assay: Antibacterial activity against Enterococcus faecalis ATCC 29212 after 18 hrs; assay type: functional; conditions: ATCC 29212, 18 h; in short: as §1
# Enterococcus faecalis [17] = assay: Antibacterial activity against Enterococcus faecalis ATCC 33186 after 18 hrs; assay type: functional; conditions: ATCC 33186, 18 h; in short: as §1
# Enterococcus faecium = assay: Antibacterial activity against Enterococcus faecium ATCC 19434 after 18 hrs; assay type: functional; conditions: ATCC 19434, 18 h; in short: as §1
smiles,measurement,setting,value
OC[C@H]1O[C@H](Oc2cc(Cl)ccc2Oc2ccc(Cl)cc2Cl)[C@H](O)[C@@H](O)[C@@H]1O,MIC,Aeromonas hydrophila,256 µg/mL
same,MIC,Citrobacter freundii [1],4 µg/mL
same,MIC,Cronobacter sakazakii,8 µg/mL
same,MIC,Klebsiella aerogenes [2],8 µg/mL
same,MIC,[3],1 µg/mL
same,MIC,Escherichia coli [4],2 to 8 µg/mL
same,MIC,Escherichia coli [5],2 to 8 µg/mL
same,MIC,Escherichia coli [6],2 to 8 µg/mL
same,MIC,Escherichia coli [7],2 to 8 µg/mL
same,MIC,Escherichia coli [8],2 to 8 µg/mL
same,MIC,Escherichia coli [9],2 to 8 µg/mL
same,MIC,Escherichia coli [10],2 to 8 µg/mL
same,MIC,Escherichia coli [11],2 to 8 µg/mL
same,MIC,Escherichia hermannii,1 µg/mL
same,MIC,Hafnia alvei,1 µg/mL
same,MIC,Klebsiella aerogenes [12],2 µg/mL
same,MIC,Klebsiella pneumoniae [13],1 µg/mL
same,MIC,Proteus mirabilis,2 µg/mL
same,MIC,Proteus vulgaris,4 µg/mL
same,MIC,Pseudomonas aeruginosa,> 256 µg/mL
same,MIC,Klebsiella pneumoniae [14],1 µg/mL
same,MIC,Citrobacter freundii [15],4 µg/mL
same,MIC,Serratia marcescens,> 256 µg/mL
same,MIC,Bacillus cereus,128 µg/mL
same,MIC,Bacillus subtilis,32 µg/mL
same,MIC,Enterococcus faecalis [16],128 µg/mL
same,MIC,Enterococcus faecalis [17],128 µg/mL
same,MIC,Enterococcus faecium,256 µg/mL
